Screening results as filed in PubChem BioAssay.
FAS-TE inh: FAS thioesterase (human) inhibition | P49327 | recombinant FAS-TE, OMFH fluorogenic substrate, fluorescence endpoint | inhibition, % at 15 µM | actives 0.67% (n = 360,000);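 active = compounds whose normalised, plate-corrected inhibition of enzyme fluorescence in the single-dose primary screen is 50% or more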;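 also: 0% = DMSO with enzyme and 100% = substrate without enzyme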
SENP1 inh: inhibitors of human SENP1 SUMO protease catalytic domain; actives 0.21% (n = 360,000); inhibition, % at 10 µM; Q9P0U3; recombinant SENP1 catalytic domain, CyPet-SUMO1-YPet FRET cleavage;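 active = inhibition at least 30% at 10 µM, raw YFP signal under a set limit, fluorescence ratio 0.5 to 1.5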;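 also: 0% = enzyme with DMSO and 100% = no enzyme wells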
Target sequence (Q9P0U3 419-644 limits assumed): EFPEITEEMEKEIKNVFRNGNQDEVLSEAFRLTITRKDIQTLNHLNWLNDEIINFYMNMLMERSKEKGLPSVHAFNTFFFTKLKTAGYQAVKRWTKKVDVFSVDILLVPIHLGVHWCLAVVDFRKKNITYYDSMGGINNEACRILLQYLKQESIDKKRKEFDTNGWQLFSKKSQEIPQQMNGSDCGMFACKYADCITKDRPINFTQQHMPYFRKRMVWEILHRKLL
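system = hSENP1 catalytic domain, recombinant | reagent = SFCypet-SUMO1-SFYpet substrate at 25 nM | doses = one dose per compound, 10 µM, 0.5% DMSO | incubation = enzyme reaction for 50 min at room temperature, dark | measured by = FRET, CFP and YFP emission | controls = no-enzyme low, enzyme-DMSO high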
H9c2 protect: protects H9c2 cardiomyocytes from peroxide injury. protection from H2O2 cell death, % at 20 µM. actives 0.63% (n = 360,000). H2O2 injury protection, ATPLite, 2 h;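 active = compounds giving at least 50% protection of heart cells from peroxide-induced death in the single-dose screen, raw or plate-pattern-corrected value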;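 also: 0% = DMSO wells with peroxide and 100% = DMSO wells without peroxide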
Arr AP2 block: blocks beta-arrestin peptide binding to AP2 adaptin; FITC-arrestin peptide / GST-AP2 beads, flow cytometry; AP2 beta2 appendage carries R879A mutation; inhibition, % at 10 µM; actives 0.31% (n = 340,000);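 active = inhibition above a set limit, near 3 SD of compounds lacking own fluorescence, cut at about 54% in these data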;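 also: plate controls were DMSO wells for no effect and 5 µM unlabelled arrestin peptide for full effect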
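Measured by: flow cytometry, FL1 (488/535 nm); Material: AP2 appendage R879A on GSH beads; Evaluation: percent response; Timing: pre-incubation 12 min, peptide binding 1 h, room temperature; Also added: 50 nM FITC-arrestin peptide; Medium: PBS with 0.05% Tween 20 and 0.1% BSA.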
hiPSC survival: hiPSC single-cell survival enhancement; ATPlite luminescence; 100% = ROCK inhibitor wells, 0% = DMSO; survival enhancement, % at 20 µM; actives 0.044% (n = 360,000); AID 602274; in the data active = survival enhancement above about 18%;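 also: cells exposed to compounds for 16 hours before the ATP read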
GRIN3A LBD mod: modulators (binders) of human NR3A ligand-binding domain | NR3A LBD differential scanning fluorimetry, Tm shift; 0% = protein alone, 100% = glycine-bound protein | Tm shift relative to glycine control, % at 25 µM | actives 2.5% (n = 340,000) | AID 1259313;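 active = melting temperature shift of at least 10% of the positive control shift, at one fixed dose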
* = called active by the depositor; · = not tested or not shown; ! = not confirmed by another sample. This is a sample that favours compounds with a hit; in the whole collection about 4% have one here.

SMILES	FAS-TE inh	SENP1 inh	H9c2 protect	Arr AP2 block	hiPSC survival	GRIN3A LBD mod
CCCCN1CC(N2CCN(C(=O)c3ccco3)CC2)CS1(=O)=O (stereo not drawn)	-6	4	4	·	2	·
COc1ccc(C(=O)N/N=C/c2ccc(N(C)c3ccccc3)cc2)cc1	24	-77	-4	0	1	1
N#C/C(=C\c1ccc(F)cc1)c1nc(-c2ccco2)cs1	42	-66	-9	-26	0	24*
O=[N+]([O-])c1ccc(N/N=C/c2ccc(O)c(O)c2O)c(S(=O)(=O)N2CCOCC2)c1	21	7	22	41	-1	23*
Cc1cccc(C)c1-n1nnnc1C1(C)CCC(=O)N1CCc1ccc(O)cc1 (stereo not drawn)	-4	0	·	·	0	·
Nc1ccc(C(=O)N/N=C/c2cn(Cc3ccc(F)cc3)c3ccccc23)cc1	2	0	-5	27	1	16*
COc1ccc(C(=O)NC(=S)Nc2ccc(NC(=O)c3ccco3)cc2)cc1[N+](=O)[O-]	-2	3	-2	12	-1	30*
Cc1nn(-c2nc3ccccc3s2)c(N)c1-c1ccccc1	24	0	-13	-3	-1	-11
C=C(C)[C@@H]1C2=CC(C(=O)OC)=C(C[C@H](C(=C)C)[C@H]3O[C@H]3C3=C[C@H]1OC3=O)O2	0	0	-8	·	-4	·
CCOC(=O)Cc1csc(NC(=O)c2sc3nc4ccc(CC)cc4cc3c2N)n1	-15	5	4	3	1	-1
O=C(/C(=N/N=C/c1ccc(O)c(O)c1)c1ccccc1)c1ccccc1	1	4	50	-8	1	21*
COc1c2ccoc2cc2oc(C)cc(=O)c12	-5	0	-8	3	2	-1
O=C(Nc1ccc(N2CCOCC2)c(Cl)c1)c1cccc(F)c1	2	2	-9	27	3	12*
COc1cc(/C=N/NC(=O)COc2ccc(Cl)cc2)ccc1OS(=O)(=O)c1ccc(C)cc1	29	1	3	-11	4	12*
COc1nc(Nc2cccc([N+](=O)[O-])c2)nc(OC)n1	1	-2	-4	4	-1	-3
CCN(CC)C(=O)c1cccc(-c2csc(C(O)c3ccc(F)c(F)c3)n2)c1 (stereo not drawn)	8	0	-9	·	4	·
CCOC(=O)c1ccc(NC(=S)NCCc2ccccc2F)cc1	24	-1	-11	-24	-1	11*
Cc1ccc(NC(=S)NCCSc2ccc(Cl)cc2)cc1	25	-1	-11	5	0	18*
O=C(Nc1cc(S(=O)(=O)N2CCOCC2)ccc1N1CCCC1)c1cc(=O)[nH]c2ccccc12	0	-2	-4	-1	1	0
O=C(O)c1cc([N+](=O)[O-])c(Sc2nc3ccccc3[nH]2)c([N+](=O)[O-])c1	8	1	-2	-5	0	0
CCc1nc2ccc(C(=O)Nc3ccc(Cl)c(Cl)c3)cn2c1N(C)Cc1ccc(OC)cc1	21	-95	-2	·	-2	·
COC(=O)N/N=C/c1ccc(OC(=O)/C=C/c2ccco2)cc1	-5	3	-6	-7	1	11*
O=C(Nc1ccc(Cl)cn1)Nc1ccccc1F	-9	1	0	-1	-1	2
CCOC(=O)C1=C(C)NC(C)=C(C(=O)OCC)C1C(=O)OCC(=O)NC(C)C	-2	-5	57*!	35	4	0
CCCCCCN1C[C@@H](n2cc(C3CC3)nn2)[C@H](O)C[C@@H]1c1ccc(OC)cc1	11	-4	-12	·	2	·
C=C(C)C1CC=C(C)C(=NNC(=O)c2ccncc2)C1 (stereo not drawn)	-6	1	-2	-1	2	11*
Cc1cc(Cl)ccc1C(O)c1ncc(-c2cccc(C(F)(F)F)c2)[nH]1 (stereo not drawn)	29	0	-26	·	1	·
COc1cc2c(cc1OC)C1CCc3cc4c(cc3C1N=C2)OCO4 (stereo not drawn)	5	-2	37	·	-2	·
CCOC(=O)C1(C)CCN1C(=O)c1cccc(Cl)c1 (stereo not drawn)	-6	-1	1	·	-3	·
